Only some compounds are listed: those with a hit (about 2.5% of all), similar ones and a draw of the others.
Rin1-Abl PPI inh: inhibitors of human Rin1-Abl protein interaction. AID 588664. P00519+Q13671. hit rate 0.4% among 360,000. inhibition, % at 7.35 µM. TR-FRET Rin1/Abl binding, biochemical; in the data active = inhibition above about 5%, passing the limit was not always enough
Arr AP2 block: human beta-arrestin and AP2 interaction inhibition; FITC-arrestin peptide / GST-AP2 beads, flow cytometry; AP2 beta2 appendage carries R879A mutation; hit rate 0.31% among 340,000; inhibition, % at 10 µM;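 active = inhibition above a set limit, near 3 SD of compounds lacking own fluorescence, cut at about 54% in these data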;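 note: plate controls were DMSO wells for no effect and 5 µM unlabelled arrestin peptide for full effect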
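Material – GST-tagged AP2 beta2-adaptin appendage (R879A) on 4 µm glutathione beads · Probe or stimulus – fluorescein-tagged arrestin peptide at 50 nM final · Timing – 12 min plus 1 h, RT · Detection – bead flow cytometry, FITC channel · Read-out basis – inhibition as reduced fluorescein signal on beads, percent · Medium – PBS plus Tween 20 (0.05%) and BSA (0.1%)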
Beta2AR agonist: activates human beta-2 adrenergic receptor causing internalization. AID 504454. hit rate 0.43% among 340,000. P07550. Am2.2-beta2AR cells, FAP receptor internalization, flow cytometry. response, % (no concentration beside the values);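 active = response above a set limit, near 3 SD of response in nonfluorescent compounds, cut at about 42% in these data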
ABHD5 PLIN5 PPI: blocks binding of human ABHD5 to perilipin-5; Q00G26+Q8WTS1; Split G. princeps luciferase complementation, luminescence, 4 h; inhibition, % at 4 µM; hit rate 0.78% among 360,000; AID 602281;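 active = inhibition above the mean inhibition across every tested compound plus 3 SD, cut at about 22% in these data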;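 note: 0% = DMSO only wells and the 100% control is not disclosed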
MBD2 inh: inhibitors of human MBD2 binding to methylated oligonucleotide; TR-FRET; inhibition, % at 4.4 µM; hit rate 0.31% among 370,000; in the data active = inhibition above about 13%
UHRF1 MBD2 ctr: UHRF1 methyl-DNA binding inhibition; inhibition, % at 4.4 µM; AID 687016; hit rate 0.75% among 370,000; UHRF1 binding to methylated oligo, TR-FRET; in the data active = inhibition above about 21%;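 note: UHRF1 SRA domain binding a hemimethylated CpG hairpin DNA probe; 0% = median of test compound wells and 100% = reference inhibitor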
* = called active by the depositor; x = not tested or not shown.

SMILES	Rin1-Abl PPI inh	Arr AP2 block	Beta2AR agonist	ABHD5 PLIN5 PPI	MBD2 inh	UHRF1 MBD2 ctr
COC(=O)C[C@@H]1CC[C@H]2[C@H](COc3ccc(NC(=O)c4cccc(C(F)(F)F)c4)cc3C(=O)N2C)O1	x	x	x	x	1	-1
CCCCCCCCN1CCS(=O)(=O)N(Cc2ccc(C)cc2)C(C(=O)OC)C1 (centres undefined)	x	x	x	x	4	-1
COc1ccc(N=C2S/C(=C\c3ccc(N4CCOCC4)o3)C(=O)N2CCc2c[nH]c3ccccc23)cc1	2	-41	-499	72*	x	x
COc1cccc(CC(NC(C)=O)C(=O)NC2CCN(c3c(Cc4ccccc4)c(C)nc4ncnn34)CC2)c1 (centres undefined)	2	-3	1	-4	7	26*
Clc1ccc(-c2nc3ccc(Br)cn3c2Cc2ccccc2)cc1	-14	x	x	-2	3	20
CC(=O)C1(C(=O)NC2CCCC2)CC(c2ccccn2)=NO1 (centres undefined)	x	x	x	x	-3	-3
CCn1c(=O)cc(SCC(=O)NCCCN2CCN(c3ccc(F)cc3)CC2)c2ccccc21	-77	11	11	-6	-2	21*
CC(C)C[C@H](NC1(C(=O)NC2CCCCC2)CCCCC1)C(=O)NCCc1c[nH]c2ccccc12	x	x	x	x	1	3
COC(=O)[C@H](C)N(Cc1cn(Cc2ccccc2)nn1)S(=O)(=O)c1ccccc1Br	x	x	x	x	-6	1
O=S1(=O)N[C@H](Cc2ccccc2)COc2cccc(N3CCCCC3)c21	x	x	x	x	7	22*
O=C(c1cc2nc(C3CC3)cc(C(F)F)n2n1)N1CCOCC1	-2	-9	-6	-4	3	21*
COc1cccc(N2CCN(CC(=O)NCc3ccccc3C)CC2)c1	x	x	x	x	2	0
Cc1ccccc1-n1c(=O)cc(N2CC(C)OC(C)C2)[nH]c1=O (centres undefined)	0	2	-6	23*	2	0
Cn1cc(CNCc2cn(C)nc2-c2ccc(C3CCCCC3)cc2)cn1	-2	15	28	22*	3	1
COCCNc1nc(NCCN2CCNC2=O)c2sccc2n1	-2	x	x	5	-2	0
Cc1cccc(C)c1NC(=O)CN(C)C(=O)c1cccc(-n2cccc2)c1	3	0	-10	13	4	5
O=C(Nc1sc2c(c1-c1nc3ccccc3s1)CCNC2)C(F)(F)F	x	x	x	x	-2	-57
O=C(COC(=O)/C=C/c1ccc(Cl)cc1)NC1CCCCCC1	2	6	44*	3	-1	1
CCOc1cc(NC(=S)NCCCN2CCOCC2)c(OCC)cc1NC(=O)c1ccccc1	-1	4	-12	-2	-1	-1
Cc1cc(NC(=O)C(C)SCC(=O)N(C)CC(=O)Nc2ccc(F)cc2)no1 (centres undefined)	3	22	-7	23*	1	-1
O=C(c1coc2ccc(O)cc12)C1CC1	0	3	-4	-5	-10	21*
O=C(c1nc(SCc2ccc([N+](=O)[O-])cc2)n2ccccc12)C(F)(F)F	0	-14	-12	-3	1	24*
CCOc1ccc(CCNC(=O)c2cc3ccsc3n2C)cc1OC	x	x	x	x	4	7
CC12CC3OC3CC1CCC1C2CCC2(C)C1CCC21OCCO1 (centres undefined)	-3	-10	76*	0	5	4
O=C(CN1C(=O)CC(c2ccccc2)S(=O)(=O)c2ccccc21)N1CCCCC1 (centres undefined)	-2	-3	3	1	2	24*
SMILES	Rin1-Abl PPI inh	Arr AP2 block	Beta2AR agonist	ABHD5 PLIN5 PPI	MBD2 inh	UHRF1 MBD2 ctr
O=C(NCc1ccccc1F)C1CCC(CNS(=O)(=O)c2cccc3cccnc23)CC1 (centres undefined)	x	x	x	x	0	3
COc1ccc(Cc2c(C(C)(C)C)nc3ccc(Cl)cn23)c(C)c1	3	x	x	-1	-4	-1
CCOCc1nnc(NC(=O)c2ccco2)s1	2	-12	-4	-3	0	4
COC(=O)[C@]12C[C@H](CC(=O)NCCc3ccccc3OC)C(=O)N(Cc3cccc4ccccc34)C1=C[C@H](C1CCCC1)O[C@@H]2C	x	x	x	x	-2	2
CN(C)S(=O)(=O)c1cc([N+](=O)[O-])ccc1N1CCCCCC1	-6	-8	40	1	-4	-8
Fc1ccccc1CSc1nnc(-c2cnccn2)n1Cc1ccco1	3	-2	-2	0	0	-2
O=C(NCCc1ccc(C(F)(F)F)cc1)C1CC(=O)N(Cc2ccccc2)C1 (centres undefined)	1	-5	0	3	-1	-1
Cc1ccc(S(=O)(=O)Cc2ccc(C(=O)O)o2)cc1	-1	-3	8	5	5	22*
CCOC(=O)N1CCC2(CC1)NCCc1c2[nH]c2ccccc12	0	53	6	3	-3	25*
CCN(Cc1ccccc1)C(=O)CSc1nc(C)cc(=O)[nH]1	1	7	4	-3	0	-2
CC1(C)CC(=O)C2=C(C1)N=C1c3ccccc3C(=O)C1C2c1ccc(Cl)cc1 (centres undefined)	1	9	9	22*	1	2
COC(=O)/C(=C\c1ccc([N+](=O)[O-])o1)NC(=O)c1ccccc1	-2	3	56*	-2	4	5
COc1ccc(C(=O)OCCOc2cccc(Cl)c2)cc1S(=O)(=O)N1CCOCC1	3	42	5	1	-1	0
CCOC(=O)CC[C@@]1(C(=O)OCC)C[C@@H](CC(=O)NCc2cccs2)C(=O)N2CCCC=C21	x	x	x	x	1	0
O=C(O)C1CSC(c2ccco2)N1 (centres undefined)	2	2	6	-7	34*	65*
COc1ccc(CCN2C(=O)CCC2(C)c2nnnn2-c2c(C)cccc2C)cc1OC (centres undefined)	x	x	x	3	7	22*
CC(C)c1ccc(S(=O)(=O)N2CCN(CCC(=O)Nc3ccc(N(C)C)cc3)CC2)cc1	-1	-10	-2	-4	15*	23*
Cc1ccc(S(=O)(=O)NC(=O)Nc2ccc(OC(F)F)cc2)cc1	-4	-14	11	4	-4	-4
CCCc1nc2c(Cl)cc(C(F)(F)F)cn2c1Cc1ccc(OC)cc1C	x	x	x	2	6	22*
COc1ccc([N+](=O)[O-])c(S(=O)(=O)c2ccccc2)n1	1	42	51*	53*	-3	-5
CCn1c(=O)n(CC(=O)NCc2ccccc2OC)c(=O)c2ccccc21	1	-7	-5	5	-4	1
